{
  "source": "ChEMBL document CHEMBL1799988",
  "about": "“Novel chalcone derivatives as potent Nrf2 activators in mice and human lung epithelial cells” (J Med Chem, 2011)",
  "key": {"[1]": {"molecular_target": "T1, Nuclear factor erythroid 2-related factor 2 (Homo sapiens) (UniProt Q16236)", "T1 sequence (whole entry)": "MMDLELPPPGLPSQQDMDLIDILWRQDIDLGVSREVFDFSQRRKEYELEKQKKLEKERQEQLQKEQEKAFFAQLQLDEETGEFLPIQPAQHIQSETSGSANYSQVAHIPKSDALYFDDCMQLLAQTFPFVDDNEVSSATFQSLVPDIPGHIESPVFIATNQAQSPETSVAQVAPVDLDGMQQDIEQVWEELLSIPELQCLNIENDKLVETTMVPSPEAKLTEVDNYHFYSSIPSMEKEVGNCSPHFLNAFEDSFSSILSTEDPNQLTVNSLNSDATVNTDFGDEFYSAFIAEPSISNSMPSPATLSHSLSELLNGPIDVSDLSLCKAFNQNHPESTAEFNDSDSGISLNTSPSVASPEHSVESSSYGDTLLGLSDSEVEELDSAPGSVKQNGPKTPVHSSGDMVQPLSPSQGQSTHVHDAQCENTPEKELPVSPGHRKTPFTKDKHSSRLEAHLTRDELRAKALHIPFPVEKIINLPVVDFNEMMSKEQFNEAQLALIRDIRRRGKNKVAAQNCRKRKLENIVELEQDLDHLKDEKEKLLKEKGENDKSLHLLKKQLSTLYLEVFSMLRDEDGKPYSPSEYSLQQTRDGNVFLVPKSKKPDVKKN", "assay": "Induction of Nrf2-mediated GCLM gene expression in human BEAS2B cells at […] 24 hrs by RT-PCR analysis", "type": "functional, cell-based", "how_it_was_run": "(§1)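 Beas-2B cells co-incubated with 10 µM compound with or without N-acetylcysteine (10 mM); cells harvested 24 h later. GCLM, NQO1 and HO-1 mRNA quantified by TaqMan qRT-PCR, normalized to β-actin. Representative of 3 independent experiments, triplicate wells.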"}, "[2]": {"molecular_target": "T1, Nuclear factor erythroid 2-related factor 2 (Homo sapiens)", "assay": "Induction of Nrf2-mediated NQO1 gene expression in human BEAS2B cells at […] 24 hrs by RT-PCR analysis", "type": "functional, cell-based", "how_it_was_run": "as §1"}, "[3]": {"molecular_target": "T1, Nuclear factor erythroid 2-related factor 2 (Homo sapiens)", "assay": "Induction of Nrf2-mediated HO1 gene expression in human BEAS2B cells at […] 24 hrs by RT-PCR analysis", "type": "functional, cell-based", "how_it_was_run": "as §1"}, "[4]": {"molecular_target": "T1, Nuclear factor erythroid 2-related factor 2 (Homo sapiens)", "assay": "Induction of Nrf2-mediated GCLM gene expression in human BEAS2B cells at 10 uM after 16 hrs by RT-PCR analysis relative to untreated control", "type": "functional, cell-based", "how_it_was_run": "(§2)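 Beas-2B cells (DMEM:F12, 10% FBS) plated 24 h, then exposed to 10 µM compound in DMSO (final ≤0.1%) for 16 h; sulforaphane as positive control. Total RNA extracted, reverse transcribed with random hexamers, GCLM and NQO1 mRNA quantified by TaqMan qRT-PCR, fold change vs DMSO. Representative of 3 independent experiments, quadruplicate wells.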"}, "[5]": {"molecular_target": "T1, Nuclear factor erythroid 2-related factor 2 (Homo sapiens)", "assay": "Induction of Nrf2-mediated NQO1 gene expression in human BEAS2B cells at 10 uM after 16 hrs by RT-PCR analysis relative to untreated control", "type": "functional, cell-based", "how_it_was_run": "as §2"}, "[6]": {"assay": "Cytotoxicity against human BEAS2B cells assessed as cell viability after 24 hrs by MTT assay", "type": "cell-based, BEAS-2B", "design": "concentration or dose not given beside the values", "conditions": "read-out: Activity", "how_it_was_run": "(§3)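 Beas-2B cells treated with compound or DMSO vehicle (0.1%) for 24 h; MTT (5 mg/ml in serum-free medium) added for the last 4 h, formazan dissolved in DMSO after PBS wash, absorbance read at 570 nm. Viability also checked by trypan blue exclusion.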"}, "Mus musculus [7]": {"tested_on": "Mus musculus", "assay": "Induction of Nrf2-mediated GCLM gene expression in small intestine of C57BL/6 mouse at 50 mg/kg, po administered as single dose measured after 24 hrs by RT-PCR analysis related to control", "type": "functional", "how_it_was_run": "(§4)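 Male C57BL/6 mice (7 weeks, AIN 76A diet; n=4) given a single 50 mg/kg oral gavage of compound, sulforaphane, or vehicle (10% DMSO + 10% Cremophor EL + 80% PBS). Small intestine harvested 24 h later; GCLM and NQO1 mRNA measured by TaqMan qRT-PCR with β-actin normalization.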"}, "Mus musculus [8]": {"tested_on": "Mus musculus", "assay": "Induction of Nrf2-mediated GCLM gene expression in small intestine of C57BL/6 mouse at 50 mg/kg, po administered as single dose measured after 24 hrs by RT-PCR analysis related to sulforaphane", "type": "functional", "how_it_was_run": "as §4"}, "Mus musculus [9]": {"tested_on": "Mus musculus", "assay": "Induction of Nrf2-mediated NQO1 gene expression in small intestine of C57BL/6 mouse at 50 mg/kg, po administered as single dose measured after 24 hrs by RT-PCR analysis related to control", "type": "functional", "how_it_was_run": "as §4"}, "Mus musculus [10]": {"tested_on": "Mus musculus", "assay": "Induction of Nrf2-mediated NQO1 gene expression in small intestine of C57BL/6 mouse at 50 mg/kg, po administered as single dose measured after 24 hrs by RT-PCR analysis related to sulforaphane", "type": "functional", "how_it_was_run": "as §4"}, "[11]": {"molecular_target": "T1, Nuclear factor erythroid 2-related factor 2 (Homo sapiens)", "assay": "Induction of Nrf2-mediated NQO1 gene expression in human BEAS2B cells overexpressing ARE luciferase reporter plasmid after 16 hrs by chemiluminescence assay", "type": "functional, cell-based", "how_it_was_run": "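Beas-2B cells stably transfected with NQO1-ARE luciferase reporter (blasticidin 6 µg/ml selection) seeded at 10,000 cells/well for 16 h, then exposed to graded compound concentrations or DMSO for 16 h. Luciferase activity read by chemiluminescence as relative luminescence intensity. Representative of 3 independent experiments, quadruplicate wells.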"}, "[12]": {"molecular_target": "T1, Nuclear factor erythroid 2-related factor 2 (Homo sapiens)", "assay": "Induction of Nrf2-mediated GCLM mRNA expression in human BEAS2B cells after 24 hrs by RT-PCR analysis", "type": "functional, cell-based", "how_it_was_run": "(§5)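 Beas-2B cells exposed for 24 h to 2.5, 5, 10 or 20 µM compound in DMSO (final ≤0.1%), sulforaphane as comparator. GCLM, NQO1 and HO1 mRNA measured by TaqMan qRT-PCR, normalized to β-actin. Representative of 3 independent experiments, triplicate wells.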"}, "[13]": {"molecular_target": "T1, Nuclear factor erythroid 2-related factor 2 (Homo sapiens)", "assay": "Induction of Nrf2-mediated NQO1 mRNA expression in human BEAS2B cells after 24 hrs by RT-PCR analysis", "type": "functional, cell-based", "how_it_was_run": "as §5"}, "[14]": {"molecular_target": "T1, Nuclear factor erythroid 2-related factor 2 (Homo sapiens)", "assay": "Induction of Nrf2-mediated HO1 mRNA expression in human BEAS2B cells after 24 hrs by RT-PCR analysis", "type": "functional, cell-based", "how_it_was_run": "as §5"}, "[15]": {"molecular_target": "T1, Nuclear factor erythroid 2-related factor 2 (Homo sapiens)", "assay": "Induction of Nrf2-mediated GCLM mRNA expression in human BEAS2B cells at 20 uM after 24 hrs by RT-PCR analysis", "type": "functional, cell-based", "how_it_was_run": "as §5"}, "[16]": {"assay": "Cytotoxicity against human BEAS2B cells assessed as cell viability at 20 uM after 24 hrs by MTT assay relative to sulforaphane", "type": "cell-based", "conditions": "beas-2b", "how_it_was_run": "as §3"}, "[17]": {"molecular_target": "T1, Nuclear factor erythroid 2-related factor 2 (Homo sapiens)", "assay": "Induction of Nrf2-mediated HO1 mRNA expression in human BEAS2B cells at 10 uM after 24 hrs by RT-PCR analysis relative to sulforaphane", "type": "functional, cell-based"}, "[18]": {"molecular_target": "T1, Nuclear factor erythroid 2-related factor 2 (Homo sapiens)", "assay": "Induction of Nrf2-mediated HO1 mRNA expression in human BEAS2B cells at 10 uM after 6 hrs by RT-PCR analysis relative to sulforaphane", "type": "functional, cell-based", "how_it_was_run": "(§6)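 Time course in Beas-2B cells at 10 µM compound: GCLM, NQO1 and HO-1 mRNA measured 6, 12, 24 and 48 h after treatment by TaqMan qRT-PCR, β-actin normalization. Representative of 3 independent experiments, triplicate wells.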"}, "[19]": {"molecular_target": "T1, Nuclear factor erythroid 2-related factor 2 (Homo sapiens)", "assay": "Induction of Nrf2-mediated GCLM mRNA expression in human BEAS2B cells at 10 uM after 6 hrs by RT-PCR analysis", "type": "functional, cell-based", "how_it_was_run": "as §6"}, "[20]": {"molecular_target": "T1, Nuclear factor erythroid 2-related factor 2 (Homo sapiens)", "assay": "Induction of Nrf2-mediated HO1 mRNA expression in human BEAS2B cells at 10 uM after 48 hrs by RT-PCR analysis relative to sulforaphane", "type": "functional, cell-based", "how_it_was_run": "as §6"}, "[21]": {"molecular_target": "T1, Nuclear factor erythroid 2-related factor 2 (Homo sapiens)", "assay": "Induction of Nrf2-mediated GCLM mRNA expression in human BEAS2B cells at 10 uM after 48 hrs by RT-PCR analysis", "type": "functional, cell-based", "how_it_was_run": "as §6"}, "[22]": {"molecular_target": "T1, Nuclear factor erythroid 2-related factor 2 (Homo sapiens)", "assay": "Induction of Nrf2-mediated NQO1 mRNA expression in human BEAS2B cells at 10 uM after 24 hrs by RT-PCR analysis relative to sulforaphane", "type": "functional, cell-based"}, "[23]": {"molecular_target": "T1, Nuclear factor erythroid 2-related factor 2 (Homo sapiens)", "assay": "Induction of Nrf2-mediated NQO1 mRNA expression in human BEAS2B cells at 10 uM after 48 hrs by RT-PCR analysis relative to sulforaphane", "type": "functional, cell-based", "how_it_was_run": "as §6"}, "[24]": {"molecular_target": "T1, Nuclear factor erythroid 2-related factor 2 (Homo sapiens)", "assay": "Induction of Nrf2-mediated GCLM gene expression in human BEAS2B cells at 10 uM after 24 hrs by RT-PCR analysis in presence of 10 mM N-acetylcysteine", "type": "functional, cell-based", "how_it_was_run": "as §1"}, "[25]": {"molecular_target": "T1, Nuclear factor erythroid 2-related factor 2 (Homo sapiens)", "assay": "Induction of Nrf2-mediated NQO1 gene expression in human BEAS2B cells at 10 uM after 24 hrs by RT-PCR analysis in presence of 10 mM N-acetylcysteine", "type": "functional, cell-based", "how_it_was_run": "as §1"}, "[26]": {"molecular_target": "T1, Nuclear factor erythroid 2-related factor 2 (Homo sapiens)", "assay": "Induction of Nrf2-mediated HO1 gene expression in human BEAS2B cells at 10 uM after 24 hrs by RT-PCR analysis in presence of 10 mM N-acetylcysteine", "type": "functional, cell-based", "how_it_was_run": "as §1"}, "[27]": {"molecular_target": "T1, Nuclear factor erythroid 2-related factor 2 (Homo sapiens)", "assay": "Induction of Nrf2-mediated NQO1 mRNA expression in human BEAS2B cells at 20 uM after 24 hrs by RT-PCR analysis"}},
  "note": "Calls of active or inactive are those of the source. No cut-off for these calls is given here.",
  "data": [
    {"compound": "CC(=O)N[C@@H](CS)C(=O)O", "values": [
      {"measurement": "Activity", "setting": "[1]", "value": "inactive"},
      {"measurement": "Activity", "setting": "[2]", "value": "inactive"},
      {"measurement": "Activity", "setting": "[3]", "value": "inactive"}
    ]},
    {"compound": "COc1ccccc1C(=O)/C=C/c1ccccc1C(F)(F)F", "values": [
      {"measurement": "fold change (FC)", "setting": "[4]", "value": 4.5},
      {"measurement": "fold change (FC)", "setting": "[5]", "value": 4.6},
      {"measurement": "viability at 24 h", "setting": "[6]", "value": 101, "unit": "%"},
      {"measurement": "fold change (FC)", "setting": "Mus musculus [7]", "value": 6},
      {"measurement": "fold change (FC)", "setting": "Mus musculus [8]", "value": 3},
      {"measurement": "fold change (FC)", "setting": "Mus musculus [9]", "value": 10},
      {"measurement": "fold change (FC)", "setting": "Mus musculus [10]", "value": 5},
      {"measurement": "Activity", "setting": "[11]", "value": "Dose-dependent effect"},
      {"measurement": "Activity", "setting": "[12]", "value": "Dose-dependent effect"},
      {"measurement": "Activity", "setting": "[13]", "value": "Dose-dependent effect"},
      {"measurement": "Activity", "setting": "[14]", "value": "Dose-dependent effect"},
      {"measurement": "fold change (FC)", "setting": "[15]", "value": 5},
      {"measurement": "Activity", "setting": "[16]", "value": "Non-toxic"},
      {"measurement": "fold change (FC)", "setting": "[17]", "value": 6},
      {"measurement": "fold change (FC)", "setting": "[18]", "value": 150},
      {"measurement": "fold change (FC)", "setting": "[19]", "value": 7},
      {"measurement": "Activity", "setting": "[20]", "value": "inactive"},
      {"measurement": "Activity", "setting": "[21]", "value": "inactive"},
      {"measurement": "Activity", "setting": "[22]", "value": "Active"},
      {"measurement": "Activity", "setting": "[23]", "value": "Active"},
      {"measurement": "Activity", "setting": "[24]", "value": "Active"},
      {"measurement": "Activity", "setting": "[25]", "value": "Active"},
      {"measurement": "Activity", "setting": "[26]", "value": "Active"},
      {"measurement": "fold change (FC)", "setting": "[27]", "value": 10}
    ]}
  ]
}
